CHRM4 agonist – CHRM4 agonism in calcium assay; AID 624127; P08173; CHO-K1 hM4/Gqi5, Fluo-8 calcium fluorescence; vehicle 0%, full acetylcholine response 100%; 360,000 tested, 0.14% active; activation, % at 3 µM;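 active means activation above the run mean over all test wells plus 3 SD, cut at about 32% in these data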;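 further: peak over basal fluorescence ratio per well then scaled between controls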
Target sequence (P08173 whole entry, looked up): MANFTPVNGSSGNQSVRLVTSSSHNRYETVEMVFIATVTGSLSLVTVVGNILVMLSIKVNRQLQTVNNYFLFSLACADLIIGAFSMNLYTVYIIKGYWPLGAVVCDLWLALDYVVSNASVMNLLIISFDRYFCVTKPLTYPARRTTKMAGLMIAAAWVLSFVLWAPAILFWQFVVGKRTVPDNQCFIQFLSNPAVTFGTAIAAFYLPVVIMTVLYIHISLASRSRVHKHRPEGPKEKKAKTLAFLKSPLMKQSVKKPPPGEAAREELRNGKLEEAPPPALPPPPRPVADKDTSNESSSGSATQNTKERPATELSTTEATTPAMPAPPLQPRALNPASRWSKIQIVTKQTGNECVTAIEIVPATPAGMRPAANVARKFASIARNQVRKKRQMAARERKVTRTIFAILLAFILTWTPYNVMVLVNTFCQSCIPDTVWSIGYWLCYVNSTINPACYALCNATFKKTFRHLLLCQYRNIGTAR
M5 antag – CHRM5 antagonism in calcium assay; P08912; CHO-hM5 cells, Fluo-8 calcium fluorescence, ACh EC80; inhibition, % at 3 µM; 360,000 tested, 0.59% active; AID 624040;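 active means inhibition above a per-plate cutoff, the mean of that plate's test compounds plus 3 SD, cut at about 27% in these data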
M5 ag – agonists of human muscarinic M5 receptor (CHRM5) | CHO-K1 hM5 cells, Fluo-8 calcium fluorescence; 0% DMSO wells, 100% maximal acetylcholine response | activation, % at 3 µM | 360,000 tested, 0.19% active | AID 624037;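 active means activation above the run's mean over test compounds plus 3 SD, cut at about 23% in these data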;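 further: signal is peak over basal fluorescence ratio across the kinetic read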
M4 antag – antagonists of human muscarinic M4 receptor (CHRM4) | 360,000 tested, 0.73% active | inhibition, % at 3 µM | P08173 | AID 624125 | CHO-hM4 cells, ACh EC80, Fluo-8 calcium fluorescence;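 active means inhibition above its plate's cutoff, the mean inhibition of sample wells plus 3 SD, cut at about 27% in these data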
CHRM5 PAM – CHRM5 positive allosteric modulation | CHO-K1 hM5, Fluo-8 calcium, ACh EC20 PAM; 0% = ACh EC20, 100% = ACh EC100 | activation, % at 3 µM | 360,000 tested, 0.3% active | AID 624038;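 active means activation above the run cutoff, the mean activation of all test compounds plus 3 SD, cut at about 18% in these data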
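Replicates: One well per compound, no replicates | System: Human M5 receptor in CHO-K1 cells | Benchmarks: Low control EC20 acetylcholine (0%), high control EC100 acetylcholine (100%) | Probe or stimulus: Acetylcholine, EC20 level | Times: Fluo-8 loading 80 min at 37 °C plus 30 min room temperature | Signal: Intracellular calcium via Fluo-8 fluorescence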
CHRM4 PAM – potentiates acetylcholine response at human M4 receptor | activation, % at 3 µM | AID 624126 | CHO-K1 hM4/Gqi5, Fluo-8 calcium fluorescence, ACh EC20; 0% = ACh EC20, 100% = maximal ACh | P08173 | 360,000 tested, 0.4% active;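 active means activation above its plate's cutoff, the mean activation of sample wells plus 3 SD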
Each line names hits and unclear results; the compound was inactive in the other large screens. Hits are enriched below; roughly 1.8% of the tested compounds scored in any of these assays.

Cc1cccc(N(C)S(=O)(=O)c2cc3c(cc2C)n(C)c(=O)c(=O)n3C)c1	none
O=C(Nc1ccccc1N1CCOCC1)c1ccccc1NS(=O)(=O)c1ccc(F)cc1	none
Cc1cc(OCCCC(=O)Nc2cccc(-n3cnnn3)c2)ccc1Cl	M5 antag 27
CC(O)(c1cccc(F)c1)c1nc(-c2cccc(C#N)c2)cs1 (stereo not given)	none
c1ccc(CCCNc2ncnc3nc[nH]c23)cc1	none
CCOC(=O)c1ccc(N=c2scc(C)n2CC)cc1	none
CC1=C(C(=O)OCC2CCCO2)C(c2ccncc2)C2=C(CCCC2=O)N1 (stereo not given)	none
CCN(CC)CCN1c2ccccc2Sc2ccc3ccccc3c21	M5 antag 80.2
Cc1ccc(/C=C/C(=O)OCC(=O)NCc2cccs2)o1	none
CCCCCCCCCc1conc1C(=O)/C=C/c1ccco1	none
Cc1sc2ncnc(NCC3COc4ccccc4O3)c2c1C (stereo not given)	M5 antag 38, M4 antag 32
CCn1c(=O)c(=O)[nH]c2cc(C(=O)NC3CCCc4ccccc43)ccc21 (stereo not given)	CHRM4 PAM 36
CCCC(CCC(=O)NC1CCCCC1)C(=O)O (stereo not given)	none
Cc1ccccc1C(=O)N/N=C/c1ccc(Sc2ccccn2)o1	CHRM5 PAM 24.0
CCOc1ccccc1NC(=O)C(OC(=O)c1ccc(O)cc1)c1ccccc1 (stereo not given)	M5 antag 29
CC(C)NC(=O)N1c2ccccc2Sc2ccccc21	none
Clc1ccc(OCc2cn3ccccc3n2)c2ncccc12	M5 antag 35
O=C(CNC(=O)c1ccc(Cl)cc1Cl)Nc1ccc(F)cc1	none
O=C1NC(=S)S/C1=C\c1cc(Cl)cc(Cl)c1O	CHRM4 agonist 52, M5 antag 30, M5 ag 193
CCCc1c(C(=O)N/N=C(\C)c2ccccn2)nnn1-c1nonc1N	none
O=C(O)CCC(=O)Nc1sc2c(c1C(=O)Nc1cccc3ccccc13)CCCCC2	none
c1ccc(CNc2ncnc3scc(-c4cccs4)c23)nc1	M5 antag 28
O=C1NCCCCC1NS(=O)(=O)c1cccc(C(F)(F)F)c1 (stereo not given)	none
N#CCCN(C(=O)COC(=O)C12CC3CC(CC(O)(C3)C1)C2)c1ccc(F)cc1	none
COC(=O)[C@]12CCCCC=C1N(Cc1ccccc1)C(=O)[C@H](CC(=O)N1CCSCC1)C2	none
Cc1ccc(OCC(=O)OCC(=O)Nc2sccc2C(N)=O)cc1C	M5 antag 32.3
Cn1nc(C(F)(F)F)c(-c2ccc(F)cc2)c1NC(=O)Nc1ccc(F)cc1	M5 antag 33
Cc1occc1C(=O)Nc1sc2c(c1C(N)=O)CCC(C(C)(C)C)C2 (stereo not given)	CHRM4 PAM 29
O=C(NC1CCCCC1)C(c1ccc(C(F)(F)F)cc1)n1c(=O)c(-c2cc3ccccc3[nH]2)nc2ccccc21 (stereo not given)	none
CN(c1ccccc1)S(=O)(=O)c1cccc(NC(=O)CSc2nncs2)c1	M4 antag 27
CCn1c(SCC(=O)Nc2nccs2)nnc1C1CC1	CHRM4 PAM 25
Nc1nonc1-n1nnc(C(=O)N/N=C/c2ccco2)c1CSc1ccccc1	none
O=C(Nc1cccnc1Cl)C1CCCN(c2ncnc3c2nc2n3CCCCC2)C1 (stereo not given)	CHRM4 PAM 18
O=C1NC(c2ccccc2)CCO1 (stereo not given)	CHRM4 PAM 30
Cc1cccc(NC(=O)C2(c3ccc([N+](=O)[O-])cc3)CCCC2)c1	none
Cc1cccc(N2C(=O)CN=C2Nc2nc(C)cc(C)n2)c1	CHRM4 PAM 18.3
Cc1ccc2nc(-c3cccc(-c4cccc(Cl)c4)c3)c(NCc3ccccc3)n2c1	M5 antag 28, M4 antag 28
O=C(c1ccc(Br)o1)N1CCN(C23CC4CC(CC(C4)C2)C3)CC1	M4 antag 31
CCCCCCCCn1c2c(c(=N)c3ccccc31)CCC2	M5 antag 48, M4 antag 58
O=C(CN1CCN(CCOCCO)CC1)N1c2ccccc2Sc2ccc(Cl)cc21	M4 antag 34
CCS(=O)(=O)c1ccc(O)c(NC(=O)CC2(CC(=O)O)CCCC2)c1	CHRM5 PAM 19.2
O=C(COC(=O)CSc1ccc(Cl)cc1)NCCc1ccccc1	CHRM4 PAM 23.6
COC(=O)[C@@H]1ON2OCC(C)=C3CCCC[C@@]32[C@H]1C(=O)OC	none
CNCCC=C1c2ccccc2C=Cc2ccccc21	M5 antag 99, M4 antag 90
O=C(Nc1ccc(Cl)c(Cl)c1)OCc1cncs1	none
CCCNC(=O)c1ccccc1NS(=O)(=O)c1ccc(OC)c(OC)c1	none
CN1OC[C@@H]2CN(S(=O)(=O)c3cccc(C(F)(F)F)c3)[C@H](c3ccc(-c4cccnc4)cc3)C[C@@H]21	none
COc1cc(-c2cc(C(=O)Nc3ccc(S(=O)(=O)NCc4ccco4)cc3)c3ccccc3n2)cc(OC)c1OC	M4 antag 46
CCCCc1c(-c2ccc(OC)cc2)ncn1CCc1ccccc1OC	M4 antag 33
CCOC(=O)c1sc(NNC(=O)c2ccc(F)cc2)nc1C	CHRM5 PAM 25
CC(C)Cn1c(N)c(C(=O)COC(=O)CCc2nc3ccccc3s2)c(=O)n(C)c1=O	M5 antag 32
COc1cc(/C=N\NC(=O)CC(=O)NCCc2ccccc2)ccc1O	none
O=C(Nc1cccc(NC(=O)c2ccc(-c3ccc(Br)cc3)o2)c1)c1ccccc1	none
CN1C2CCC1CC(OC(=O)c1c[nH]c3ccccc13)C2 (stereo not given)	none
CC(C)CC(C)N1CCC(n2nccc2NC(=O)CCc2ccccc2)CC1 (stereo not given)	none
COc1cc(/C=N/NC(=O)c2nc3ccccn3c2C)cc(OC)c1O	CHRM5 PAM 18.6
Cc1ccc(C)c(OCCC(=O)OCC(=O)NCCNC(=O)COC(=O)CCOc2cc(C)ccc2C)c1	M5 antag 34, M4 antag 38

Bioassay records as filed in PubChem.
